Measurements of several laboratories.
Compare with care: the assays were run in different laboratories.
GLO1: Lactoylglutathione lyase (GLO1, Homo sapiens, UniProt Q04760)
MAOB: Amine oxidase [flavin-containing] B (MAOB, Homo sapiens, UniProt P27338)

C#Cc1cc(-c2cc(Nc3nc(N[C@@H](C)c4ccc(F)cn4)ncc3Cl)n[nH]2)ccc1C=O
inhibition (Ribosomal protein S6 kinase alpha-6 (RPS6KA6, Homo sapiens, UniProt Q9UK32); enzyme activity; inhibitor; 0.2 µM): 16.8%

O=C(N[C@@H](CSCc1ccc([N+](=O)[O-])cc1)C(=O)NO)c1ccccc1
inhibition (GLO1; enzyme activity; inhibitor; 1 µM): 46.1%

O=C(Nc1cccc(Cl)c1)c1ccc2c(c1)C(=O)NC2=O
inhibition (MAOB; enzyme activity; inhibitor; 1 µM): 63.9%

Cc1cc(F)cc2c(CCC(=O)N[C@@H]3C(=O)NC[C@H]3O)c(-c3ccc(F)cc3)[nH]c12
inhibition (Beta-1 adrenergic receptor (ADRB1, Homo sapiens, UniProt P08588); cell-free assay; 10 µM): -1.5%

O=C(Nc1ccccc1)c1ccc2c(c1)C(=O)NC2=O
inhibition (MAOB; enzyme activity; inhibitor; 1 µM): 25%

CCN1/C(=C/C(C)=O)Sc2ccc(F)cc21
inhibition (Endothelin receptor type B (EDNRB, Homo sapiens, UniProt P24530); ligand displacement; radioligand; 10 µM): 0%

NC/C(=C\F)COc1cccc(Cn2c(=S)[nH]c(=O)c3[nH]cnc32)c1
inhibition (Histamine H1 receptor (HRH1, Homo sapiens, UniProt P35367); ligand displacement; radioligand; 10 µM): < 50%

Cc1cc(O)c(-c2ccc([C@@H](C)CN(C)C)cc2)c2c1[nH]c(=O)c1sccc12
inhibition (Serine/threonine-protein kinase NLK (NLK, Homo sapiens, UniProt Q9UBE8); cell-free assay; inhibitor; 0.1 µM; lysate): -4.94%

O=C(N[C@@H](CSCc1ccccc1)C(=O)NO)c1ccccc1
inhibition (GLO1; enzyme activity; inhibitor; 1 µM): 31.4%

O=C(Nc1ccc(Cl)cc1)c1ccc2c(c1)C(=O)NC2=O
inhibition (MAOB; enzyme activity; inhibitor; 1 µM): 52%
